From ChEMBL document CHEMBL5058577, “EUbOPEN Chemogenomics Library 2 (Multiplex)” (2022)

Test system: U2OS
Assay: Multiplex assay against U2OS
Format: toxicity, cell-based
Details: human
In short: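 Cells were classed with CellPathfinder machine-learning gating, first as Hoechst high-intensity objects or normal cells, then (normal cells) as healthy, pyknosed or fragmented nuclei, and finally (pyknosed cells) as mitotic or apoptotic. Staining of live cells at seeding used Hoechst33342, BioTracker Green Microtubule Cytoskeleton Dye, MitoTracker Red and Annexin V Alexa Fluor 680, with imaging on a CQ1 microscope at 37°C and 5% CO2 after compound addition. Tubulin, mitochondrial-mass and membrane-permeability phenotypes are per cents of healthy-nucleus cells.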

[1] = 12 h, 1 µM, compound concentration 1 uM, replicate 1
[2] = 12 h, 1 µM, compound concentration 1 uM, replicate 2
[3] = 12 h, 10 µM, compound concentration 10 uM, replicate 1
[4] = 12 h, 10 µM, compound concentration 10 uM, replicate 2
[5] = 24 h, 1 µM, compound concentration 1 uM, replicate 1
[6] = 24 h, 1 µM, compound concentration 1 uM, replicate 2
[7] = 24 h, 10 µM, compound concentration 10 uM, replicate 1
[8] = 24 h, 10 µM, compound concentration 10 uM, replicate 2
[9] = 48 h, 1 µM, compound concentration 1 uM, replicate 1
[10] = 48 h, 1 µM, compound concentration 1 uM, replicate 2
[11] = 48 h, 10 µM, compound concentration 10 uM, replicate 1
[12] = 48 h, 10 µM, compound concentration 10 uM, replicate 2

SMILES: CCCOc1ccc2[nH]cc(C3=CCNCC3)c2n1.Cl
- Population Apoptotic (%) [1]: 80%
- Population Fragmented Nuclei (%) [1]: 31%
- Population Healthy Nuclei (%) [1]: 58%
- Population Hoechst High Intensity Objects (%) [1]: 2%
- Population Membrane Permeable-Phenotype (%) [1]: 2%
- Population Mitochondria Different-Phenotype (%) [1]: 1%
- Population Mitotic Cells (%) [1]: 19%
- Population Normal (%) [1]: 97%
- Population Pyknosed Nuclei (%) [1]: 9%
- Population Tubulin-Different-Phenotype (%) [1]: 1%
- Total Cell Count [1]: 218
- Population Apoptotic (%) [2]: 87%
- Population Fragmented Nuclei (%) [2]: 13%
- Population Healthy Nuclei (%) [2]: 78%
- Population Hoechst High Intensity Objects (%) [2]: 1%
- Population Membrane Permeable-Phenotype (%) [2]: 11%
- Population Mitochondria Different-Phenotype (%) [2]: 7%
- Population Mitotic Cells (%) [2]: 12%
- Population Normal (%) [2]: 98%
- Population Pyknosed Nuclei (%) [2]: 8%
- Population Tubulin-Different-Phenotype (%) [2]: 5%
- Total Cell Count [2]: 98
- Population Apoptotic (%) [3]: 86%
- Population Fragmented Nuclei (%) [3]: 24%
- Population Healthy Nuclei (%) [3]: 66%
- Population Hoechst High Intensity Objects (%) [3]: 4%
- Population Membrane Permeable-Phenotype (%) [3]: 6%
- Population Mitochondria Different-Phenotype (%) [3]: 5%
- Population Mitotic Cells (%) [3]: 13%
- Population Normal (%) [3]: 96%
- Population Pyknosed Nuclei (%) [3]: 8%
- Population Tubulin-Different-Phenotype (%) [3]: 3%
- Total Cell Count [3]: 275
- Population Apoptotic (%) [4]: 60%
- Population Fragmented Nuclei (%) [4]: 17%
- Population Healthy Nuclei (%) [4]: 74%
- Population Hoechst High Intensity Objects (%) [4]: 0%
- Population Membrane Permeable-Phenotype (%) [4]: 12%
- Population Mitotic Cells (%) [4]: 40%
- Population Normal (%) [4]: 100%
- Population Pyknosed Nuclei (%) [4]: 7%
- Population Tubulin-Different-Phenotype (%) [4]: 6%
- Total Cell Count [4]: 134
- Population Apoptotic (%) [5]: 70%
- Population Fragmented Nuclei (%) [5]: 27%
- Population Healthy Nuclei (%) [5]: 61%
- Population Hoechst High Intensity Objects (%) [5]: 1%
- Population Membrane Permeable-Phenotype (%) [5]: 6%
- Population Mitochondria Different-Phenotype (%) [5]: 1%
- Population Mitotic Cells (%) [5]: 29%
- Population Normal (%) [5]: 98%
- Population Pyknosed Nuclei (%) [5]: 10%
- Population Tubulin-Different-Phenotype (%) [5]: 3%
- Total Cell Count [5]: 252
- Population Apoptotic (%) [6]: 90%
- Population Fragmented Nuclei (%) [6]: 18%
- Population Healthy Nuclei (%) [6]: 73%
- Population Hoechst High Intensity Objects (%) [6]: 2%
- Population Membrane Permeable-Phenotype (%) [6]: 3%
- Population Mitochondria Different-Phenotype (%) [6]: 3%
- Population Mitotic Cells (%) [6]: 9%
- Population Normal (%) [6]: 97%
- Population Pyknosed Nuclei (%) [6]: 8%
- Population Tubulin-Different-Phenotype (%) [6]: 2%
- Total Cell Count [6]: 138
- Population Apoptotic (%) [7]: 92%
- Population Fragmented Nuclei (%) [7]: 25%
- Population Healthy Nuclei (%) [7]: 66%
- Population Hoechst High Intensity Objects (%) [7]: 3%
- Population Membrane Permeable-Phenotype (%) [7]: 5%
- Population Mitochondria Different-Phenotype (%) [7]: 3%
- Population Mitotic Cells (%) [7]: 7%
- Population Normal (%) [7]: 96%
- Population Pyknosed Nuclei (%) [7]: 8%
- Population Tubulin-Different-Phenotype (%) [7]: 3%
- Total Cell Count [7]: 323
- Population Apoptotic (%) [8]: 72%
- Population Fragmented Nuclei (%) [8]: 14%
- Population Healthy Nuclei (%) [8]: 78%
- Population Hoechst High Intensity Objects (%) [8]: 0%
- Population Membrane Permeable-Phenotype (%) [8]: 11%
- Population Mitochondria Different-Phenotype (%) [8]: 2%
- Population Mitotic Cells (%) [8]: 27%
- Population Normal (%) [8]: 99%
- Population Pyknosed Nuclei (%) [8]: 6%
- Population Tubulin-Different-Phenotype (%) [8]: 4%
- Total Cell Count [8]: 162
- Population Apoptotic (%) [9]: 91%
- Population Fragmented Nuclei (%) [9]: 19%
- Population Healthy Nuclei (%) [9]: 69%
- Population Hoechst High Intensity Objects (%) [9]: 2%
- Population Membrane Permeable-Phenotype (%) [9]: 5%
- Population Mitochondria Different-Phenotype (%) [9]: 3%
- Population Mitotic Cells (%) [9]: 8%
- Population Normal (%) [9]: 97%
- Population Pyknosed Nuclei (%) [9]: 10%
- Population Tubulin-Different-Phenotype (%) [9]: 1%
- Total Cell Count [9]: 350
- Population Apoptotic (%) [10]: 75%
- Population Healthy Nuclei (%) [10]: 74%
- Population Membrane Permeable-Phenotype (%) [10]: 9%
- Population Mitotic Cells (%) [10]: 25%
- Population Pyknosed Nuclei (%) [10]: 6%
- Population Tubulin-Different-Phenotype (%) [10]: 3%
- Total Cell Count [10]: 183
- Population Apoptotic (%) [11]: 100%
- Population Fragmented Nuclei (%) [11]: 18%
- Population Healthy Nuclei (%) [11]: 75%
- Population Hoechst High Intensity Objects (%) [11]: 4%
- Population Membrane Permeable-Phenotype (%) [11]: 5%
- Population Mitochondria Different-Phenotype (%) [11]: 2%
- Population Mitotic Cells (%) [11]: 0%
- Population Normal (%) [11]: 95%
- Population Pyknosed Nuclei (%) [11]: 6%
- Population Tubulin-Different-Phenotype (%) [11]: 3%
- Total Cell Count [11]: 423
- Population Apoptotic (%) [12]: 94%
- Population Fragmented Nuclei (%) [12]: 13%
- Population Healthy Nuclei (%) [12]: 78%
- Population Hoechst High Intensity Objects (%) [12]: 0%
- Population Membrane Permeable-Phenotype (%) [12]: 6%
- Population Mitochondria Different-Phenotype (%) [12]: 3%
- Population Mitotic Cells (%) [12]: 5%
- Population Normal (%) [12]: 99%
- Population Pyknosed Nuclei (%) [12]: 7%
- Total Cell Count [12]: 243
